Laboratory results from ChEMBL document CHEMBL2203112, “Synthesis, evaluation of anti-HIV-1 and anti-HCV activity of novel 2',3'-dideoxy-2',2'-difluoro-4'-azanucleosides” (Bioorg Med Chem, 2012).
pEC50, pIC50: −log10 of the molar value. The source made the active and inactive calls. No cut-off for these calls is given here.

Assays:
[1] = test system: Vero; experiment: Cytotoxicity against african green monkey Vero cells; assay type: cell-based; details: Chlorocebus sabaeus
Outline: (§1)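 Cytotoxicity measured in lymphocytic CEM cells and in Vero (African green monkey kidney) cells; expressed as IC50 (μM).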

[2] = test system: CCRF-CEM; experiment: Cytotoxicity against human CEM cells; assay type: cell-based; outline: as §1
[3] = test system: PBMC; experiment: Cytotoxicity against human PBMC; assay type: cell-based
Outline: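 Cytotoxicity measured in uninfected, phytohemagglutinin-stimulated human PBM cells; expressed as IC50 (μM).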

[4] = test system: Human immunodeficiency virus 1; experiment: Antiviral activity against HIV1 LAI infected in human PBMC assessed as inhibition of viral replication; assay type: functional, organism-based; details: Human immunodeficiency virus 1, LAI
[5] = test system: Hepatitis C virus; experiment: Antiviral activity against HCV assessed as inhibition of viral replication at 10 uM; assay type: functional, organism-based; details: Hepacivirus hominis
Outline: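 HCV replicon assay with a single test concentration of 10 μM; 2′-C-Me-cytidine served as positive control.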

| Structure (SMILES) | pEC50 [4] | EC90 [4] [µM] | pIC50 [1] | pIC50 [2] | pIC50 [3] | inhibition [5] |
| --- | --- | --- | --- | --- | --- | --- |
| CC(C)(C)OC(=O)N1C(n2cnc3ncnc(Cl)c32)C(F)(F)C[C@H]1CO (single isomer, unassigned; 29) [listing 1 of 2 here] | 4.03 | > 100 | < 4.00 | 4.26 | 4.23 | – |
| CC(C)(C)OC(=O)N1C(n2cnc3c(Cl)ncnc32)C(F)(F)C[C@H]1CO (single isomer, unassigned; 26) [listing 1 of 2 here] | – | – | – | – | – | inactive |
| CC(C)(C)OC(=O)N1C(n2cnc3c(Cl)ncnc32)C(F)(F)C[C@H]1CO (single isomer, unassigned; 27) [listing 1 of 2 here] | – | – | – | – | – | inactive |
| CC(C)(C)OC(=O)N1C(n2cnc3ncnc(Cl)c32)C(F)(F)C[C@H]1CO (single isomer, unassigned; 29) [listing 2 of 2 here] | – | – | – | – | – | inactive |
| CC(C)(C)OC(=O)N1C(n2cnc3c(N)ncnc32)C(F)(F)C[C@H]1CO (single isomer, unassigned; 30) [listing 1 of 2 here] | – | – | – | – | – | inactive |
| Cc1cn([C@H]2C[C@H](N=[N+]=[N-])[C@@H](CO)O2)c(=O)[nH]c1=O [ZIDOVUDINE] | – | 0.0027 | – | – | < 4.00 | inactive |
| CC(C)(C)OC(=O)N1C(n2cnc3ncnc(N)c32)C(F)(F)C[C@H]1CO (single isomer, unassigned; 33) [listing 2 of 2 here] | – | – | – | – | – | inactive |
| CC(C)(C)OC(=O)N1C(n2cnc3ncnc(N)c32)C(F)(F)C[C@H]1CO (single isomer, unassigned; 32) [listing 1 of 2 here] | – | – | – | – | – | inactive |
| CC(C)(C)OC(=O)N1C(n2cnc3c(N)ncnc32)C(F)(F)C[C@H]1CO (single isomer, unassigned; 31) [listing 2 of 2 here] | – | – | – | – | – | inactive |
| CC(C)(C)OC(=O)N1C(n2cnc3ncnc(Cl)c32)C(F)(F)C[C@H]1CO (single isomer, unassigned; 28) [listing 2 of 2 here] | – | – | – | – | – | inactive |

Further lines, with some results ahead:

| pEC50 [4] | EC90 [4] [µM] | Structure (SMILES) | pIC50 [1] | pIC50 [2] | pIC50 [3] | inhibition [5] |
| --- | --- | --- | --- | --- | --- | --- |
| 4.35 | 90.8 | CC(C)(C)OC(=O)N1[C@H](CO)CC(F)(F)[C@@H]1n1cc(F)c(=O)[nH]c1=O | < 4.00 | < 4.00 | 4.55 | inactive |
| 4.19 | > 100 | CC(C)(C)OC(=O)N1C(n2cnc3c(Cl)ncnc32)C(F)(F)C[C@H]1CO (single isomer, unassigned; 27) [listing 2 of 2 here] | < 4.00 | 4.42 | 4.24 | – |
| < 4.00 | > 100 | CC(C)(C)OC(=O)N1[C@H](CO)CC(F)(F)[C@@H]1n1ccc(=O)[nH]c1=O | 4.35 | < 4.00 | 4.09 | inactive |
| < 4.00 | > 100 | CC(C)(C)OC(=O)N1C(n2cnc3ncnc(N)c32)C(F)(F)C[C@H]1CO (single isomer, unassigned; 33) [listing 1 of 2 here] | < 4.00 | < 4.00 | < 4.00 | – |
| < 4.00 | > 100 | CC(C)(C)OC(=O)N1C(n2cnc3ncnc(Cl)c32)C(F)(F)C[C@H]1CO (single isomer, unassigned; 28) [listing 1 of 2 here] | < 4.00 | < 4.00 | < 4.00 | – |
| < 4.00 | > 100 | CC(C)(C)OC(=O)N1[C@H](CO)CC(F)(F)[C@H]1n1ccc(=O)[nH]c1=O | < 4.00 | < 4.00 | < 4.00 | inactive |
| < 4.00 | > 100 | CC(C)(C)OC(=O)N1C(n2cnc3c(Cl)ncnc32)C(F)(F)C[C@H]1CO (single isomer, unassigned; 26) [listing 2 of 2 here] | < 4.00 | 4.24 | < 4.00 | – |
| < 4.00 | > 100 | CC(C)(C)OC(=O)N1C(n2cnc3c(N)ncnc32)C(F)(F)C[C@H]1CO (single isomer, unassigned; 31) [listing 1 of 2 here] | < 4.00 | < 4.00 | < 4.00 | – |
| 4.43 | 75.6 | CC(C)(C)OC(=O)N1[C@H](CO)CC(F)(F)[C@H]1n1cc(F)c(=O)[nH]c1=O | < 4.00 | < 4.00 | 4.52 | inactive |
| < 4.00 | > 100 | CC(C)(C)OC(=O)N1C(n2cnc3c(N)ncnc32)C(F)(F)C[C@H]1CO (single isomer, unassigned; 30) [listing 2 of 2 here] | < 4.00 | < 4.00 | < 4.00 | – |
| < 4.00 | > 100 | CC(C)(C)OC(=O)N1C(n2cnc3ncnc(N)c32)C(F)(F)C[C@H]1CO (single isomer, unassigned; 32) [listing 2 of 2 here] | < 4.00 | < 4.00 | < 4.00 | – |
